Assay: Toxicity liver stage against HepG2, at 10uM
Type: cell-based
Parameters: test concentration 10 uM, cell line HepG2-A16-CD81EGFP
Settings: human, HepG2-A16-CD81EGFP cells; read-out: INHIBITION
Outline: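 Uninfected HepG2-A16-CD81EGFP cells, 3 × 10^3 per well, 1536-well, plated on prespotted compound at 10 μM final, parasite-free screening media added to match infected plates; puromycin 10 μM positive, DMSO 0.5% negative; run in parallel with 48 h PbLuc assay at 37 °C, 5% CO2; viability by CellTiter-Glo luminescence, normalized to controls.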

Compound: COc1c(C2CCCN2CCOc2ccccc2C#N)c(C)nn1C (stereo not given)
- cytotoxicity at 10 µM: 2.59%

Compound: CS(=O)(=O)N1CCO[C@@H]2CN(C(=O)c3ccnnc3)C[C@@H]2C1
- cytotoxicity at 10 µM: 5.97%

Compound: Cc1nc(-c2cccs2)ccc1C(=O)N1CCN(CCO)CC1
- cytotoxicity at 10 µM: -56%

Compound: Cc1cc(C)n(C2CCCN(C(=O)c3ccc(F)cc3F)C2)n1 (stereo not given)
- cytotoxicity at 10 µM: 0.743%

Compound: Cc1ccc(OC2(C(=O)O)CCN(C(=O)c3ccc(F)cc3)CC2)cn1
- cytotoxicity at 10 µM: -18.1%

Compound: CC(C)c1ccc(CNC(C)c2ccc(S(=O)(=O)N(C)C)cc2)cc1 (stereo not given)
- cytotoxicity at 10 µM: 32.6%

Compound: OC1(CN2CCN(c3cccc(C(F)(F)F)c3)CC2)CNCCOC1 (stereo not given)
- cytotoxicity at 10 µM: -5.13%

Compound: Cc1ccsc1C(=O)N1C[C@@H]2CN(Cc3ccoc3)CCO[C@@H]2C1
- cytotoxicity at 10 µM: -1.19%

Compound: NS(=O)(=O)N1CCC(CSc2ccccc2)C1 (stereo not given)
- cytotoxicity at 10 µM: -9.8%

Compound: Cc1cnc2n(c1=O)C(CC(=O)NCc1cccs1)CS2 (stereo not given)
- cytotoxicity at 10 µM: 4.68%

Compound: Cc1cc(CN2CCN(C(=O)C(C)C)[C@@H]3CS(=O)(=O)C[C@@H]32)ccc1F
- cytotoxicity at 10 µM: 3.41%

Compound: Cc1ccc(OC2CCN(C(=O)Cc3c(C)[nH]c(=O)[nH]c3=O)CC2)cc1
- cytotoxicity at 10 µM: 6.45%

Compound: COC(=O)[C@H](CCSC)NC(=O)Cc1c(C)nn(-c2ccccc2)c1C
- cytotoxicity at 10 µM: -1.65%

Compound: O=C(NCc1cn2c(n1)CN(Cc1cccc(F)c1)CC2)C1CCC1
- cytotoxicity at 10 µM: 8.79%

Compound: Cc1nc(CN(C)C2CCN(Cc3ccc4ccccc4n3)C2)no1 (stereo not given)
- cytotoxicity at 10 µM: -2.23%

Compound: Cc1cc(CN2C[C@H]3CCC[C@@]3(COCC(=O)N3CCCC3)C2)no1
- cytotoxicity at 10 µM: 8.31%

Compound: CC(C)NC(=O)CC1(Cn2cnnn2)CCCCC1
- cytotoxicity at 10 µM: 9.54%

Compound: CCN(CCO)C[C@@H]1CN(C(=O)c2sc3ccccc3c2C)C[C@@H]1CO
- cytotoxicity at 10 µM: -10.6%

Compound: Cc1nc(CN(C)CC2CCCN(CCc3ccc(Cl)cc3)C2)n(C)n1 (stereo not given)
- cytotoxicity at 10 µM: 4.44%

Compound: CCN1CCC(NC(=O)c2ccc(F)cc2I)CC1
- cytotoxicity at 10 µM: -10%

Compound: O=C(c1occc1CN1C(=O)Cc2ccccc21)N1CCCCCC1
- cytotoxicity at 10 µM: 4.52%

Compound: C[C@@H]1CN(CCC(=O)N(C)Cc2ccccc2)CC[C@@]1(O)C1CCC1
- cytotoxicity at 10 µM: 2.89%

Compound: O=C(c1ccncc1)N1CCc2ncnc(C3CC3)c2CC1
- cytotoxicity at 10 µM: -75.6%

Compound: COCC(=O)N1CCC(C)(c2cc(O)[nH]n2)CC1
- cytotoxicity at 10 µM: -6.92%

Compound: CC(=O)N1CCc2ncn(C)c2C1C(=O)N1CCCC1 (stereo not given)
- cytotoxicity at 10 µM: 1.9%

Compound: CC1(C)OCC2(CO1)CN(C(=O)c1ccccc1Cl)C2
- cytotoxicity at 10 µM: -4.21%

Compound: Nc1nccc(NCc2cc3n(n2)CCCN(C(=O)C2CCC2)C3)n1
- cytotoxicity at 10 µM: -6.49%

Compound: Clc1cccc(C(CNCc2cccnc2)N2CCOCC2)c1 (stereo not given)
- cytotoxicity at 10 µM: -4.45%

Compound: COc1ncccc1C1CC(=O)NCc2nc3ccccn3c21 (stereo not given)
- cytotoxicity at 10 µM: -5.72%

Compound: CC(=O)Nc1nc(CN2CCn3c(C)nnc3C2)cs1
- cytotoxicity at 10 µM: -1.68%

Compound: CC1(NC(=O)Cc2csc(NC(=O)c3ccccc3)n2)CCS(=O)(=O)C1 (stereo not given)
- cytotoxicity at 10 µM: 0.271%

Compound: O=C(O)c1ccn(-c2ccc(NC(=O)c3ccccc3Cl)cc2)n1
- cytotoxicity at 10 µM: -140%

Compound: Cn1cc(C2CCCN2C(=O)Cn2c(=O)oc3ccccc32)cn1 (stereo not given)
- cytotoxicity at 10 µM: 1.84%

Compound: O=C(NCCCN1CCCCC1)c1ccc(-n2ccc3ccccc32)s1
- cytotoxicity at 10 µM: -6.19%

Compound: CCc1nccc(CN2CCCC(CNC(=O)c3ccccn3)C2)n1 (stereo not given)
- cytotoxicity at 10 µM: 4.63%

Compound: CCC(c1ccncc1)N(C)S(C)(=O)=O (stereo not given)
- cytotoxicity at 10 µM: -5.98%

Compound: Cc1cc(C(=O)N[C@H]2CN(CCC(N)=O)C[C@@H]2C2CC2)sc1C
- cytotoxicity at 10 µM: 8.28%

Compound: C[C@H]1CCCCN1CCCNc1nccc(-c2c[nH][nH]c2=O)n1
- cytotoxicity at 10 µM: -6.91%

Compound: O=C(Nc1cnc2n1CCCC2)c1cccc(-n2cnnc2)c1
- cytotoxicity at 10 µM: -4.34%

Compound: Fc1cccc(C2(CNC3CCSC3)CCOCC2)c1 (stereo not given)
- cytotoxicity at 10 µM: -1.86%

Compound: Cc1ccc(-c2nc3c([nH]2)CCNC3C(=O)O)c2cccnc12 (stereo not given)
- cytotoxicity at 10 µM: 5%

Compound: COc1ccc(N2CCCC3(C2)CN(c2cccnc2)CCO3)cc1 (stereo not given)
- cytotoxicity at 10 µM: 6.59%

Compound: COC(=O)[C@@H](Nc1nc(C2CCCC2)nc2c1cnn2C)[C@@H](C)O
- cytotoxicity at 10 µM: -50%

Compound: O=C(Cc1ccsc1)N1C[C@@H]2COC[C@]2(COc2cccnc2)C1
- cytotoxicity at 10 µM: -99.3%

Compound: CCN1CCN(C2CCN(Cc3nnc(C(C)(C)C)o3)CC2)C1=O
- cytotoxicity at 10 µM: 3.8%

Compound: CCN1C[C@@H]2C[C@H](C(=O)Nc3ccccc3)[C@H](C1)O2
- cytotoxicity at 10 µM: -76.4%

Compound: Clc1ccc(NCc2nnc(C3CC3)o2)cc1Cl
- cytotoxicity at 10 µM: -12.4%

Compound: O=C(CCCOCc1ccccc1)N1CCCC(c2ncc[nH]2)C1 (stereo not given)
- cytotoxicity at 10 µM: 8.54%

Compound: Cc1ccc(F)cc1S(=O)(=O)Nc1ccc2c(C(=O)O)c[nH]c2c1
- cytotoxicity at 10 µM: -3.53%

Compound: c1ccc(CCN2CCN(c3ccc4nncn4n3)CC2)nc1
- cytotoxicity at 10 µM: -7.93%

Compound: Cc1nn(-c2ccccc2Cl)c(C)c1CCC(=O)O
- cytotoxicity at 10 µM: 4.68%

Compound: O=C(Nc1ccccn1)NC1CCN(c2ccccc2OC(F)F)C1 (stereo not given)
- cytotoxicity at 10 µM: 11.7%

Compound: CCC(CNC(=O)CNC(C)=O)Oc1cccc(F)c1 (stereo not given)
- cytotoxicity at 10 µM: -43.6%

Compound: CCc1ncc2c(n1)CN(Cc1nc(-c3ccsc3)oc1C)CC2
- cytotoxicity at 10 µM: -8.6%

Compound: CC(=O)Nc1ncc(-c2ccc(C)cc2)[nH]1
- cytotoxicity at 10 µM: -4.63%

Compound: O=C(NCCNS(=O)(=O)c1ccc2c(c1)CCC2)c1ccccc1
- cytotoxicity at 10 µM: 9.36%

Compound: CSc1nc(C2CC2)nc(C)c1C(=O)NCc1cc(C)on1
- cytotoxicity at 10 µM: -11.7%

Compound: CCN(CC)Cc1ccc(C(=O)NC2CCc3cc(Br)ccc32)o1 (stereo not given)
- cytotoxicity at 10 µM: -3.3%

Compound: Cc1cccc(NC(=O)N2CCN(Cc3noc(C4CC4)n3)CC2)c1
- cytotoxicity at 10 µM: -10.1%

Compound: Cc1nc(Nc2ccccn2)cc(N2CCN(S(C)(=O)=O)CC2)n1
- cytotoxicity at 10 µM: 3.96%

Compound: CCN(CC)C(=O)[C@@H]1C[C@@H](n2cc(-c3ccccn3)nn2)CN1
- cytotoxicity at 10 µM: 9.63%

Compound: O=C(Nc1ccccc1OCCc1ccccn1)N1CC[C@@H](O)C1
- cytotoxicity at 10 µM: 4.4%

Compound: Cc1noc([C@@H]2C[C@@H]3CCN(CC4CCOCC4)C[C@H]3O2)n1
- cytotoxicity at 10 µM: -130%

Compound: Cc1noc(CCCNC(=O)C2CSCN2C(=O)C(C)(C)C)n1 (stereo not given)
- cytotoxicity at 10 µM: -54.4%

Compound: Cc1ccc2nc(C(=O)N3CCCC[C@]4(C)NC(=O)CCC[C@H]34)cn2c1
- cytotoxicity at 10 µM: -9.99%

Compound: Cc1ccc(-c2[nH]c3ccccc3c2C(=O)O)c(C)c1
- cytotoxicity at 10 µM: 12.3%

Compound: CC1(C)OC(=O)N(CC(=O)N2CCC(c3ccccc3F)C2)C1=O (stereo not given)
- cytotoxicity at 10 µM: 0.189%

Compound: COc1ccccc1CC(C)(C)NC(=O)CN(C)C(C)C
- cytotoxicity at 10 µM: 3.04%

Compound: CC(C)NC(=O)CC1[C@H]2CN(C(=O)Cc3ccccn3)C[C@@H]12 (stereo not given in full)
- cytotoxicity at 10 µM: 12%

Compound: O=C(c1ccnc(-n2ccnc2)c1)N1CCCC(n2cccn2)C1 (stereo not given)
- cytotoxicity at 10 µM: 1.21%

Compound: Cc1nc(C)n(CC2CCCN2CC(=O)NCCC2=CCCCC2)n1 (stereo not given)
- cytotoxicity at 10 µM: -0.527%

Compound: Cc1nc(-c2ccccc2)nc2c1CCN(Cc1nccn1C)CC2
- cytotoxicity at 10 µM: -118%

Compound: CC(C)N1CCc2c(CNC(=O)c3nccn3C)cncc2C1
- cytotoxicity at 10 µM: -106%

Compound: O=c1[nH]nc2nc(N3CCCC3)ccn12
- cytotoxicity at 10 µM: -6.07%

Compound: CC(O)CNCc1c(C(C)C)nn(C)c1N1CCOCC1 (stereo not given)
- cytotoxicity at 10 µM: -3.48%

Compound: Cc1ccccc1N1CCN(c2nc(N(C)C)nc3c2CCNC3)CC1
- cytotoxicity at 10 µM: 8.97%

Compound: O=S(=O)(N1CCOCC1)N1CCc2sccc2C1
- cytotoxicity at 10 µM: -92.3%

Compound: CC(CCNC(=O)N(C)CC1CCOCC1)N1CCCCC1 (stereo not given)
- cytotoxicity at 10 µM: 8.63%

Compound: Cc1cnn(CC2CCCCN2C(=O)c2ccc3[nH]nnc3c2)c1 (stereo not given)
- cytotoxicity at 10 µM: 4.19%

Compound: CN1CCN(Cc2cn3c(n2)CNCC3)CC1
- cytotoxicity at 10 µM: 7.85%

Source: ChEMBL document CHEMBL4513216, “Probing the Open Global Health Chemical Diversity Library for Multistage-Active Starting Points for Next-Generation Antimalarials” (ACS Infect Dis, 2020)
